This is a sample that favours compounds with a hit; in the whole collection about 1.6% have one here.
STEP inh: inhibitors of human striatal-enriched phosphatase STEP | P54829 | recombinant STEP, OMFP fluorogenic substrate, fluorescence | inhibition, % at 20 µM | actives 0.25% (n = 360,000) | AID 588621;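 active means inhibition at 20 µM, scaled per plate between control wells, above about 37%, limit read from the data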;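 further: 0% = DMSO with enzyme and substrate and 100% = substrate only without enzyme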
Target sequence (P54829 whole entry, looked up): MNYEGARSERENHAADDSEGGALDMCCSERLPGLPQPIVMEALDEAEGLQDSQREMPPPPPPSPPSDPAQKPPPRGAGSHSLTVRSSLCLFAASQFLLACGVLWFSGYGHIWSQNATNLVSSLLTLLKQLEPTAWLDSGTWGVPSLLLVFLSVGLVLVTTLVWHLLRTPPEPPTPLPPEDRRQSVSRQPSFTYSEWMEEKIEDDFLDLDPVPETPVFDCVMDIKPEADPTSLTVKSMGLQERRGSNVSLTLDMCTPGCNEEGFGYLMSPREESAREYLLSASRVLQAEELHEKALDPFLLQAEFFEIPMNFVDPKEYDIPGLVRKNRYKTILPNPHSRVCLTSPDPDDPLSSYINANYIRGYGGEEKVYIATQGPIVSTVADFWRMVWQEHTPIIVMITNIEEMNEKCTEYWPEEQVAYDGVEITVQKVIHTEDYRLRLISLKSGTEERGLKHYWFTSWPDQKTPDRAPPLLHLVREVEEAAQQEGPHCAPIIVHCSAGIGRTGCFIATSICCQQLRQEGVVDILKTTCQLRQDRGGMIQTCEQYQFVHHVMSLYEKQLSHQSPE
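Material: STEP (striatal-enriched tyrosine phosphatase) enzyme, cell-free | Medium: 50 mM Bis-Tris pH 6.0 with 2.5 mM DTT and 0.005% Tween 20 | Read-out: Percent inhibition scaled to no-enzyme and uninhibited-enzyme controls, plate-pattern corrected | Signal: Fluorescence read at 480 nm ex / 540 nm em | Times: 20 min reaction, room temperature, in the dark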
LMPTP inh: LMPTP (human) inhibition. P24666. recombinant LMPTP-A, OMFP fluorogenic substrate, fluorescence intensity. inhibition, % at 20 µM. actives 0.22% (n = 360,000). AID 651560;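 active means compounds that cut the enzyme signal by at least half of the control window in the single-dose screen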;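 further: plate controls were DMSO wells with enzyme plus substrate for no effect and substrate without enzyme for full effect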
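Test system: LMPTP-A phosphatase enzyme; input: 0.625 nM LMPTP-A final; reagent: OMFP substrate, 400 µM final; compound dosing: 20 µM single dose, 3% DMSO; incubation: 50 min dark incubation at room temperature; measured by: endpoint fluorescence intensity from OMFP dephosphorylation; measure: % inhibition relative to no-enzyme and uninhibited control wells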
SUMO1-SIM PPI: alters human SUMO1 binding to SIM partners | P63165 | SUMO1 binding to a labelled peptide, TR-FRET, 1 h | inhibition, % at 20 µM | actives 0.33% (n = 360,000) | AID 602429; in the data active means inhibition above about 37%
Scp-1 inhibitor: inhibitors of human Scp-1 phosphatase. actives 0.88% (n = 340,000). inhibition, % at 20 µM. Recombinant Scp1, phosphopeptide, malachite green phosphate absorbance. Q9GZU7;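 active means inhibition above about 50% at 20 µM, limit read from the data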;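 further: plate controls were DMSO wells with enzyme for no effect and wells lacking enzyme for full effect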
Target sequence (Q9GZU7 76-261 limits assumed): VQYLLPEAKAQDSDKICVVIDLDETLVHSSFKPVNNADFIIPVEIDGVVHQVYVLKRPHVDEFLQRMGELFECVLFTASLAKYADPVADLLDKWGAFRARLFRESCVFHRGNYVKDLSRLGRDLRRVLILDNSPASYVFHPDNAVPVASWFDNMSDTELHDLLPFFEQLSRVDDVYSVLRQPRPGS
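Material – SCP-1 phosphatase catalytic domain, residues 76-261 · Buffer or medium – Acidic Tris acetate buffer with magnesium and detergent · Also added – Phospho 17-mer peptide substrate · Compound – single 20 µM dose, 1% DMSO · Times – 45 min room-temperature reaction, 5 min colour, 30 min stabiliser · Technique – Phosphate-binding colour reagent, absorbance read at 630 nm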
DNMT1 inh: blocks human DNA methyltransferase DNMT1 | actives 0.83% (n = 360,000) | AID 588458 | P26358 | DNMT1 molecular beacon, Hinp1I cleavage, fluorescence | inhibition (reported as % activation of signal), % at 10 µM; in the data active means inhibition above about 50%
CFTR F508del cor: CFTR F508del correction in bronchial cells | CFBE cells, YFP halide quenching; stimulated with forskolin plus potentiator P3; % fluorescence drop versus neutral controls | activity (quench increase), % at 7.58 µM | actives 0.36% (n = 350,000) | AID 720511;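 active means mean added fluorescence quench of at least 8% versus neutral control, with both replicates also reaching 8%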;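 further: cells transiently co-express mutant CFTR-F508del with the halide-sensitive YFP; corrector assay measuring rescue of mutant channel to the surface after 24 h compound exposure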
Scp1 confirm: confirmation of human Scp-1 phosphatase inhibitors | shares compounds with Scp-1 inhibitor | recombinant SCP-1 catalytic domain, phosphate release, malachite green absorbance | inhibition, % at 20 µM | actives 61% (n = 2,500);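 active means inhibition of at least 30% at 20 µM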;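 further: plate controls were DMSO with enzyme for no effect and buffer wells lacking enzyme for full effect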
MG interference: counter-screen for Scp-1 inhibitors: colorimetric interference; shares compounds with Scp-1 inhibitor; Colorimetric interference counterscreen, malachite green absorbance 630 nm; apparent inhibition (interference), % at 20 µM; 2,500 tested, under 10 active; AID 540313;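 active means inhibition of at least 30% at 20 µM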;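 further: compounds added after enzyme reaction finished so only phosphate colour detection is probed; plate controls were DMSO wells with completed Scp-1 reaction for no effect and substrate wells lacking enzyme for full effect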
Scp-1 Tm shift: validation of human Scp-1 inhibitors by thermal shift binding. shares compounds with Scp-1 inhibitor. Recombinant SCP1, Sypro Orange thermal shift Tm. thermal shift relative to vanadate control, % at 40 µM. actives 25% (n = 1,500);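 active means substances whose mean melting-temperature shift, as a percentage of the reference inhibitor's shift, reaches about 5.3%, limit read from the data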;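 further: 0% = Tm of DMSO wells and 100% = Tm with sodium orthovanadate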
DNMT1 interf DR: beacon fluorescence artifact, dose response counter-screen; shares compounds with DNMT1 inh; molecular beacon fluorescence, spectral interference counter-screen; IC50, µM; 200 tested, under 10 active; AID 602382
DNMT1 inh conf: confirmation of human DNMT1 inhibitors. actives 8% (n = 2,300). shares compounds with DNMT1 inh. inhibition, % at 10 µM. DNMT1 molecular beacon HinP1I cleavage, fluorescence;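 active means average inhibition of at least 30% in the single-concentration confirmation test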
Beacon interf: beacon fluorescence artifact counter-screen; shares compounds with DNMT1 inh; DNMT1 molecular beacon spectral interference counterscreen, fluorescence 485/520; activation (fluorescence interference), % at 10 µM; actives 1% (n = 2,300); AID 602387;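 active means activation of at least 30% at 10 µM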;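 further: DNMT1 catalytic domain with a HinP1I cleavage step and a FAM/dabcyl DNA beacon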
STEP inh conf: STEP (human) phosphatase inhibition, single concentration confirmation | actives 32% (n = 520) | recombinant STEP, OMFP fluorogenic substrate, fluorescence | inhibition, % at 20 µM | shares compounds with STEP inh;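 further: 0% = enzyme with substrate plus DMSO and 100% = substrate without enzyme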
Active calls of the source: *; · = not tested or not shown. Unless noted, how the calls were made is not given here.

SMILES	STEP inh	LMPTP inh	SUMO1-SIM PPI	Scp-1 inhibitor	DNMT1 inh	CFTR F508del cor	Scp1 confirm	MG interference	Scp-1 Tm shift	STEP inh conf	others
O=C(Nc1ccc(Cl)c(Cl)c1)N[C@@H]1CC[C@@H](CCn2cc(C3CCCC3)nn2)O[C@H]1CO	·	·	·	·	·	0	·	·	·	·
O=C1C2CC=C(Cl)CC2C(=O)N1CCN1CCOCC1 (stereo not drawn)	3	-5	8	-2	4	·	·	·	·	·
CCC1(c2ccccc2)NC(=O)N(CC(=O)NNC(=O)COc2ccc(Cl)cc2C)C1=O (stereo not drawn)	2	0	2	-11	-2	1	-9	-8	·	·
O=C(CSc1nc(-c2ccccc2)cs1)NC(=O)NCc1ccco1	1	1	4	-5	-8	·	·	·	·	·
COc1cccc2cc(C(=O)Nc3cccc(C)n3)c(=O)oc12	56*	-3	-12	102*	74*	·	60*	-6	-3	-1	DNMT1 inh conf=2;Beacon interf=3
CCOc1cc(/C=C\c2nc(O)c([N+](=O)[O-])c(=O)[nH]2)ccc1OC(C)C	0	-1	-12	-2	4	-1	·	·	·	·
O=C(N/N=C/c1ccc(OC(=O)c2ccc3c(c2)OCO3)cc1)c1cncc(Br)c1	99*	86*	-3	94*	117*	·	86*	-13	-26	11	DNMT1 inh conf=4;Beacon interf=-9
COC(=O)[C@H]1[C@H](CO)[C@H]2Cn3c(ccc(-c4cccc(C(=O)N(C)C)c4)c3=O)[C@H]2N1C	·	·	·	·	·	3	·	·	·	·
C[C@H](CO)N1C[C@H](C)[C@H](CN(C)Cc2ccc(C(=O)Nc3ccccc3N)cc2)Oc2c(NS(=O)(=O)c3ccccc3)cccc2C1=O	·	·	·	·	·	2	·	·	·	·
C[C@H]1CN([C@@H](C)CO)C(=O)c2cc(-c3ccc(F)cc3)cnc2O[C@@H]1CN(C)C(=O)C1CCC1	·	·	·	·	·	0	·	·	·	·
O=C(N/N=C/c1ccc(Cl)c([N+](=O)[O-])c1)c1ccc2c(c1)OCCO2	94*	89*	80*	105*	80*	0	78*	-14	-12	46*	DNMT1 inh conf=9;Beacon interf=-2
O=C(COc1ccc([N+](=O)[O-])cc1)Nc1nnc(-c2cccnc2)s1	66*	47	4	75*	20	4	76*	-5	6.9*	75*
O=C(CCS(=O)(=O)c1ccc(Br)cc1)NCc1ccc(F)cc1	40*	2	33	81*	51*	-2	41*	-11	-13	25	DNMT1 inh conf=0;Beacon interf=3
COC(=O)COc1ccc2oc(=O)cc(-c3cc4cccc(OC)c4o3)c2c1	75*	61*	40*	75*	44	-1	56*	-27	-21	10
C[C@H]1CN([C@@H](C)CO)C(=O)c2cc(NC(=O)C3CC3)ccc2O[C@@H]1CN(C)C(=O)Nc1ccccc1	·	·	·	·	·	-3	·	·	·	·
C[C@@H]1CN([C@H](C)CO)C(=O)c2ccccc2-c2ccccc2CO[C@H]1CN(C)C(=O)Oc1ccccc1	·	·	·	·	·	4	·	·	·	·
CCCCCn1c(N)c(-c2nc3ccccc3o2)c2c([N+](=O)[O-])nn(C)c(=O)c21	97*	83*	4	99*	92*	·	73*	1	5.4*	40*	DNMT1 inh conf=0;Beacon interf=0
CCOc1cc(/C=N/N=C2/NC(=O)C(CC(=O)O)S2)ccc1OCc1ccc(Cl)cc1Cl (stereo not drawn)	64*	84*	12	75*	8	·	65*	-16	-2	13*
COCCn1cnnc1SCC(=O)Nc1sc2c(c1C#N)CCC2	-1	2	4	20	17	-2	·	·	·	·
O=C(N/N=C/c1ccc(F)cc1)c1cc(-c2ccc3c(c2)OCO3)n[nH]1	42*	27	21	56*	14	0	35*	-21	-22	36*
Cc1cccc(NC(=S)NC(=O)CC2CC(C)(C)OC2=O)c1 (stereo not drawn)	-1	-1	-1	-6	3	·	1	-3	·	·
COc1cc(/C=C(\CCC(=O)O)c2nc3ccccc3s2)ccc1OCC(=O)Nc1c(Cl)cccc1Cl	49*	44	95*	75*	52*	0	52*	-17	3	21	DNMT1 interf DR=>99;DNMT1 inh conf=70*;Beacon interf=0
C[C@H]1CN([C@@H](C)CO)S(=O)(=O)c2ccc(C#CC3CC3)cc2O[C@@H]1CN(C)Cc1ccncc1	·	·	·	·	·	3	·	·	·	·
C=CCNC(=S)N1CCN(c2cc3c(cc2F)c(=O)c(C(=O)O)cn3CC)CC1	1	19	7	-18	-1	0	·	·	·	·
O=C(O)CC/C(=N\Nc1ccc(S(=O)(=O)N2CCCC2)cc1[N+](=O)[O-])c1cccs1	97*	6	-25	63*	-6	·	57*	-4	16*	83*
CCOc1ccccc1OCCOCCOc1c(Cl)cccc1Cl	2	1	1	-10	9	·	·	·	·	·
CNc1[nH]c(=O)[nH]c(=O)c1N=Nc1cc(Cl)ccc1Cl	48*	3	-6	108*	4	3	73*	-11	-6	16
O=C(N/N=C/c1ccc(Cl)cc1)c1ccc2c(c1)OCO2	93*	39	15	103*	9	3	91*	-4	-26	18
O=C(N/N=C\c1ccc(OC(=O)c2cccs2)cc1)c1ccc(Cl)cc1	94*	94*	6	96*	43	·	81*	-12	-24	6

Source: PubChem BioAssay (several laboratories)
